Experimental data from different studies.
Lines come from different studies, so protocols differ.
Read-out: enzyme activity
Action: inhibitor
ABL1: Tyrosine-protein kinase ABL1 (ABL1, Homo sapiens, UniProt P00519)
ABL1 T315I: Tyrosine-protein kinase ABL1 (ABL1, Homo sapiens, UniProt P00519, T315I)
ABL1 H396P: Tyrosine-protein kinase ABL1 (ABL1, Homo sapiens, UniProt P00519, H396P)

CN(C)C1CCN(CC#Cc2nn(C3CCCC3)c3nc(NCc4ccccc4)ncc23)C1 (stereo not drawn) has an inhibition of 1% (ABL1; FRET; 0.1 µM).
For CS(=O)(=O)Nc1cccc(-c2csc(NC(=O)CSc3nc4nccnc4c(=O)n3CCc3ccccc3)n2)c1, the inhibition was -2% (ABL1 T315I; 10 µM).
C=CC(=O)Nc1cc(Nc2nccc(Nc3cc(Cl)c(F)cc3C(C)(C)O)n2)c(OC)cc1N1CC[C@@H](N(C)C)C1 gave an inhibition of 18% (ABL1 T315I; 1 µM).
The inhibition of CNCc1ccc(-c2cc(-c3nc(-c4ccc(S(=O)(=O)C(C)C)cc4)cnc3N)on2)cc1 is reported as 11% (ABL1; 0.4 µM).
O=C(CSc1nc2nccnc2c(=O)n1CCc1ccccc1)Nc1nccs1 gave an inhibition of -1% (Tyrosine-protein kinase ABL1 (ABL1, Homo sapiens, UniProt P00519, E255K); 10 µM).
COc1cc2ncnc(Nc3ccc(Oc4ccccc4)cc3C)c2cc1OC gave an inhibition of 12% (Tyrosine-protein kinase ABL1 (ABL1, Homo sapiens, UniProt P00519, Y253F); 1 µM).
With CNc1cccc2cc(C(=O)Nc3ccc(C(=O)O)cc3)c(=O)[nH]c12 the inhibition was 1.9% (ABL1 H396P; 10 µM).
For COc1cc(-c2cc(-c3ccc(N4CCNCC4)cc3)cnc2N)cc(OC)c1OC, the inhibition was 87% (ABL1 H396P; 0.1 µM).
The inhibition of COc1cc2nccc(Oc3ccc(NC(=O)c4c5n(n(-c6ccc(F)cc6)c4=O)CCCC5)cc3)c2cc1OC is reported as 26% (ABL1; 0.1 µM).
For COc1cc2ncnc(Nc3ccc(Oc4ccccc4)c(C)c3C)c2cc1OC, the inhibition was -4% (ABL1; 1 µM).
With CC/C(=N\NC(=O)NCc1cccc(O)c1)c1ccc(O)c(C)c1O the inhibition was -0.9% (ABL1; 0.1 µM).
CNC(=O)c1cc2c(Oc3ccc(NC(=O)C4(C(=O)Nc5ccc(F)cc5)CC4)cc3)ccnc2cc1OC gave an inhibition of 75% (ABL1 T315I; radiometric; 1 µM).
